Measured values as given in ChEMBL document CHEMBL2046324, “Synthesis and biological evaluation of 1-arylsulfonyl-5-(N-hydroxyacrylamide)indoles as potent histone deacetylase inhibitors with antitumor activity in vivo” (J Med Chem, 2012).
≈ marks a conversion by molar mass, not a printed value.

Tests used:
A549 [1] = test: Antitumor activity against human A549 cells xenografted in nude mouse assessed as time to end point at 100 mg/kg, po administered QD till end point; format: functional
[2] = Solubility of the compound in EtOH after 24 hrs by HPLC analysis; format: physicochemical
CYP2C8 = target: T1, CYP2C8 (Homo sapiens, UniProt P10632); test: Inhibition of CYP2C8 at 10 uM; format: ADME
T1 sequence (P10632 whole entry): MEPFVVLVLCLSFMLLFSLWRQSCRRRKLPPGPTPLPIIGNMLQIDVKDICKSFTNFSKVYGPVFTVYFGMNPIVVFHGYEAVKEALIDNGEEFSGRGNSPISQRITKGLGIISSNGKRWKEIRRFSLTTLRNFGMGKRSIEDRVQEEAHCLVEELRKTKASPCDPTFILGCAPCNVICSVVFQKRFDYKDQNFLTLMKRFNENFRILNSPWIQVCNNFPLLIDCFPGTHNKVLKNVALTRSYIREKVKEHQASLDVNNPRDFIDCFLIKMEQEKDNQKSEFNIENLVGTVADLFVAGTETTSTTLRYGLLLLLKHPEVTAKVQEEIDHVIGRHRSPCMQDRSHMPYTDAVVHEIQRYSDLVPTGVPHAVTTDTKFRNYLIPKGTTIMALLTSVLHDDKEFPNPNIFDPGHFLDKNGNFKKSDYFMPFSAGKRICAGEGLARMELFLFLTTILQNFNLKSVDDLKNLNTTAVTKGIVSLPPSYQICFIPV

[3] = Half life in Sprague-Dawley rat at 2 mg/kg, iv; format: ADME, organism-based; design: dose 2 mg/kg, route intravenous; settings: in vivo
In short: (§1)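 Male Sprague-Dawley rats (250–350 g, 8–10 weeks), three per group. Single 2 mg/kg iv bolus into the jugular vein in PEG400/DMSO (80:20, v/v), or 20 mg/kg orally in 1% carboxymethyl cellulose plus 0.5% Tween 80. Plasma was assayed by LC-MS/MS (MRM) and analysed noncompartmentally.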

CYP2C19 = CYP2C19 (Homo sapiens, UniProt P33261); test: Inhibition of CYP2C19 at 10 uM; format: ADME
A549 [4] = test: Antitumor activity against human A549 cells xenografted in po dosed nude mouse assessed as tumor growth delay administered QD till end point; format: functional, organism-based
CYP2C9 = CYP2C9 (Homo sapiens, UniProt P11712); test: Inhibition of CYP2C9 at 10 uM; format: ADME
Mus musculus [5] = test: Toxicity in nude mouse bearing human A549 cells assessed as adverse effects at 100 mg/kg, po QD; format: organism-based; design: dose 100 mg/kg, route oral; settings: in vivo
[6] = Oral bioavailability in Sprague-Dawley rat at 20 mg/kg; format: ADME, organism-based; settings: in vivo; in short: as §1
Mus musculus [7] = test: Toxicity in nude mouse bearing human A549 cells assessed as adverse effects at 200 mg/kg, po QD; format: organism-based; design: dose 200 mg/kg, route oral; settings: in vivo
A549 [8] = test: Antitumor activity against human A549 cells xenografted in nude mouse assessed as tumor growth delay at 200 mg/kg, po administered QD till end point; format: functional
In short: (§2)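 At about 65 mm³ they were randomized, seven per group, and dosed po daily at 10 mL/kg in 0.5% carboxymethyl cellulose until a 1000 mm³ end point. Volume was w²l/2. TTE came from linear regression of log volume; TGD = T − C and %TGD = (T − C)/C × 100.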

A549 [9] = test: Growth inhibition of human A549 cells after 48 hrs by SRB assay; format: functional; settings: Homo sapiens, A549, 48 h
In short: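 A549 cells were grown in RPMI 1640 with 10% FBS and 2 mM glutamine at 37 °C in 5% CO₂, then seeded in medium with 5% FBS. A 24 h TCA-fixed plate gave T₀. Cells were exposed to compound or DMSO for 48 h, fixed with 10% TCA and stained with 0.4% SRB; bound dye was solubilized in 10 mM Tris and read at 515 nm. GI₅₀ was the concentration halving net protein increase. At least three independent experiments.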

[10] = Half life in Sprague-Dawley rat at 20 mg/kg, po; format: ADME, organism-based; design: dose 20 mg/kg, route oral; settings: in vivo; in short: as §1
Tubulin (Homo sapiens) [11] = target: T2, Tubulin (Homo sapiens) (UniProt P68371+Q9H4B7+P0DPH7+P68366+Q13509+Q71U36+P04350+Q3ZCM7+P07437+P68363+Q9BQE3+Q6PEY2+Q13885+Q9BVA1+Q9BUF5); test: Inhibition of HDAC in human PC3 cells assessed as tubulin acetylation after 48 hrs by Western blot analysis; settings: PC-3
cells = format: functional, Hep 3B2; settings: Homo sapiens, Hep3B, 48 h
Tubulin (Homo sapiens) [12] = target: T2, Tubulin (Homo sapiens); test: Inhibition of HDAC in human A549 cells assessed as tubulin acetylation after 48 hrs by Western blot analysis
MDA-MB-231 = test: cells; format: functional; settings: Homo sapiens, MDA-MB-231, 48 h
[13] = Cmax in Sprague-Dawley rat at 20 mg/kg, po; format: ADME, organism-based; design: dose 20 mg/kg, route oral; settings: in vivo; in short: as §1
Mus musculus [14] = test: Toxicity in nude mouse bearing human A549 cells assessed as body weight change at 200 mg/kg, po QD; format: organism-based; design: dose 200 mg/kg, route oral; settings: in vivo
In short: (§3)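 Nude mice bearing sc A549 xenografts were dosed po daily in 0.5% carboxymethyl cellulose at 10 mL/kg, scaled to body weight.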

[15] = AUC (0 to infinity) in Sprague-Dawley rat at 2 mg/kg, iv; format: ADME, organism-based; design: dose 2 mg/kg, route intravenous, time infinity; settings: plasma; in short: as §1
Mus musculus [16] = test: Toxicity in nude mouse bearing human A549 cells assessed as body weight change at 100 mg/kg, po QD; format: organism-based; design: dose 100 mg/kg, route oral; settings: in vivo; in short: as §3
A549 [17] = test: Antitumor activity against human A549 cells xenografted in nude mouse assessed as tumor growth inhibition at 200 mg/kg, po administered QD till end point; format: functional; settings: read-out: GI
[18] = Solubility of the compound in water after 24 hrs by HPLC analysis; format: physicochemical
[19] = Clearance in Sprague-Dawley rat at 2 mg/kg, iv; format: ADME, organism-based; design: dose 2 mg/kg, route intravenous; settings: in vivo; in short: as §1
A549 [20] = test: Antitumor activity against human A549 cells xenografted in nude mouse assessed as tumor growth delay at 100 mg/kg, po administered QD till end point; format: functional
CYP2D6 = CYP2D6 (Homo sapiens, UniProt P10635); test: Inhibition of CYP2D6 at 10 uM; format: ADME
[21] = AUC (0 to infinity) in Sprague-Dawley rat at 20 mg/kg, po; format: ADME, organism-based; design: time infinity, dose 20 mg/kg, route oral; settings: plasma; in short: as §1
CYP1A2 = target: T3, CYP1A2 (Homo sapiens, UniProt P05177); test: Inhibition of CYP1A2 at 10 uM; format: ADME
T3 sequence (P05177 whole entry): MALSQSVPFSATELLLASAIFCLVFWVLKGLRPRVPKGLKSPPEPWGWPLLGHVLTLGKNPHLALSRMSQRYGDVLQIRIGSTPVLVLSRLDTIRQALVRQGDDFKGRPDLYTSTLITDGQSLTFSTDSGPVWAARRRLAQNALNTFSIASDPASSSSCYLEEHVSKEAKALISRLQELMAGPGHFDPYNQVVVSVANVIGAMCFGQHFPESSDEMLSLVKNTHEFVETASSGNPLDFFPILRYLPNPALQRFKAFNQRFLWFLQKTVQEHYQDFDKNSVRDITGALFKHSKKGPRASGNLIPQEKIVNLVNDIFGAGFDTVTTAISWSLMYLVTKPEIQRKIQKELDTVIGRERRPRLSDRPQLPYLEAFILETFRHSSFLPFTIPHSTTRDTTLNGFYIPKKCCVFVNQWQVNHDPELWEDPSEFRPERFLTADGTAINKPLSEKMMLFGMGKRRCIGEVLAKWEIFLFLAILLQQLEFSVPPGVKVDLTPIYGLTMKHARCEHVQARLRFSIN

CYP3A4 = CYP3A4 (Homo sapiens, UniProt P08684); test: Inhibition of CYP3A4 at 10 uM; format: ADME
PC-3 = test: cells; format: functional; settings: Homo sapiens, PC-3, 48 h
[22] = Volume of distribution at steady state in Sprague-Dawley rat at 2 mg/kg, iv; format: ADME, organism-based; design: dose 2 mg/kg, route intravenous; settings: in vivo, read-out: Vdss; in short: as §1
CYP2E1 = CYP2E1 (Homo sapiens, UniProt P05181); test: Inhibition of CYP2E1 at 10 uM; format: ADME
A549 [23] = test: Antitumor activity against human A549 cells xenografted in nude mouse assessed as tumor growth inhibition at 100 mg/kg, po administered QD till end point; format: functional; settings: read-out: GI
In short: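 A549 sc xenografts in female nude mice, seven per group, dosed po daily in 0.5% carboxymethyl cellulose (10 mL/kg) to a 1000 mm³ end point. Tumor volume was w²l/2. TGI was expressed as % T/C of tumor volumes, treated versus control, and compared with control by P value at the indicated days.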

[24] = Tmax in Sprague-Dawley rat at 20 mg/kg, po; format: ADME, organism-based; design: dose 20 mg/kg, route oral; settings: in vivo; in short: as §1
A549 [25] = test: Antitumor activity against human A549 cells xenografted in nude mouse assessed as time to end point at 200 mg/kg, po administered QD till end point; format: functional; in short: as §2

Sequence of CYP2C9 (P11712 whole entry): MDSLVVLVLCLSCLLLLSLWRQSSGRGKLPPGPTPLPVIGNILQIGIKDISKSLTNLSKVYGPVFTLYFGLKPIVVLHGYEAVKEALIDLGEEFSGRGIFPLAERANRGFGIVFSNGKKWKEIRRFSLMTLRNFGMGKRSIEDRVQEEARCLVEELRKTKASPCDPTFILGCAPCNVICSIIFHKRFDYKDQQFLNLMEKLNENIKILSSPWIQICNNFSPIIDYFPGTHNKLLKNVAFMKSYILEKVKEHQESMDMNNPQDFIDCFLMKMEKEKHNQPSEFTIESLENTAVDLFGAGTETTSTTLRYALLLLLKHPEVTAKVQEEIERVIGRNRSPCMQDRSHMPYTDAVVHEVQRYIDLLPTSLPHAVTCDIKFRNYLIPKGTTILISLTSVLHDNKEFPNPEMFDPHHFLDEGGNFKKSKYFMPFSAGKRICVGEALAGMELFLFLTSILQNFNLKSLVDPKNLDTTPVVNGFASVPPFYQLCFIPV
Sequence of CYP2C19 (P33261 whole entry): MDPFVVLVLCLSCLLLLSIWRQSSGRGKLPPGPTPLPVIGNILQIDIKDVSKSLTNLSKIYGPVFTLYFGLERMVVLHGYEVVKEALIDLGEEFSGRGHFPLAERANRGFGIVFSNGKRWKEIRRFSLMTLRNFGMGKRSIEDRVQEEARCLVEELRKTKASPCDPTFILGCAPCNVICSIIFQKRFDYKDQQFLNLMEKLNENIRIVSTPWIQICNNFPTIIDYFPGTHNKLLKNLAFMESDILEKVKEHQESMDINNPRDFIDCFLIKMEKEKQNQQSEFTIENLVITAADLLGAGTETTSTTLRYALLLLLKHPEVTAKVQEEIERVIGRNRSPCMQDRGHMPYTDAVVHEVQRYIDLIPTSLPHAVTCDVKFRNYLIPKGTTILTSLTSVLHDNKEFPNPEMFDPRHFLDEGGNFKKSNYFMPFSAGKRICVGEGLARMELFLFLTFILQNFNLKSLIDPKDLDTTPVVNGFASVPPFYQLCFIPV
Sequence of CYP2E1 (P05181 whole entry): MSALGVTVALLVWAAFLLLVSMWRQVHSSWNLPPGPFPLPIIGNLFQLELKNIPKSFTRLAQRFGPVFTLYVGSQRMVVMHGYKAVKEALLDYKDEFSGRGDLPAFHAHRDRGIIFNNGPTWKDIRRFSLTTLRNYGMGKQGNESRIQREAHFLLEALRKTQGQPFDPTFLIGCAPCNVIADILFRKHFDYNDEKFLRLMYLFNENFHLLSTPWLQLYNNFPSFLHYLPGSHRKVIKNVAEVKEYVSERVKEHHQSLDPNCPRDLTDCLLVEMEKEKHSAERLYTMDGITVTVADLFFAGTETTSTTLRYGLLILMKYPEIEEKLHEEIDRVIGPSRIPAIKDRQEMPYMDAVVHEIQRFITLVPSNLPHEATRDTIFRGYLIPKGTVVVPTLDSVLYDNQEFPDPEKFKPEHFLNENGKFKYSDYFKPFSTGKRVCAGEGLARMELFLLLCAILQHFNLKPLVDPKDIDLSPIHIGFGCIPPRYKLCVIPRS
Sequence of CYP2D6 (P10635 whole entry): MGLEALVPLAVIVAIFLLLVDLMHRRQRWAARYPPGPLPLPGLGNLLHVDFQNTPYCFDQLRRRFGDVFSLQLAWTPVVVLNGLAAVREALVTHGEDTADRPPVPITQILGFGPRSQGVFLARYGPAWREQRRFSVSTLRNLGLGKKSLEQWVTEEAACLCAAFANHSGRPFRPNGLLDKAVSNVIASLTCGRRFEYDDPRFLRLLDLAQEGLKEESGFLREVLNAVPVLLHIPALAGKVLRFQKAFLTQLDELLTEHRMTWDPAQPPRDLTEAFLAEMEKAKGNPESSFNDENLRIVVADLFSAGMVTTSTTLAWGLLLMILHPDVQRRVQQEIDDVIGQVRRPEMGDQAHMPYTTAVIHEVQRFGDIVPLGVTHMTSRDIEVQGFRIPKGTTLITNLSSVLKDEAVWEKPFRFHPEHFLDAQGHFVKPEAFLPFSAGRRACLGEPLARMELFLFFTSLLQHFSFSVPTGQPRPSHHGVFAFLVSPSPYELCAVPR
Sequence of CYP3A4 (P08684 whole entry): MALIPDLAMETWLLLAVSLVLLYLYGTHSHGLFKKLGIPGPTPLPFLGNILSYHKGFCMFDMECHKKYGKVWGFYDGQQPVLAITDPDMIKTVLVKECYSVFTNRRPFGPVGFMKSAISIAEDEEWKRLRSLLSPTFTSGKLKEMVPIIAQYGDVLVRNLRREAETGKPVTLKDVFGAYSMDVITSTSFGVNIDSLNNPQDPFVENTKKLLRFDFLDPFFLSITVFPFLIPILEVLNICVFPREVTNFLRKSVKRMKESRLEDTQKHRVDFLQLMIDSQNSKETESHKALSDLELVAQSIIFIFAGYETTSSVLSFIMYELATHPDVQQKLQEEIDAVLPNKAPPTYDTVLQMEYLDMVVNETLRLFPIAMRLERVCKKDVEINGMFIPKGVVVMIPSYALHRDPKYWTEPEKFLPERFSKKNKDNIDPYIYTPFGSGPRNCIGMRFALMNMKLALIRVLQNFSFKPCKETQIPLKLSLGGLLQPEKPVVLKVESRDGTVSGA

solubility at 24 h [2]: 939 µg/mL (≈ 2740 µM)
inhibition at 10 µM (CYP2C8): 78%
half-life [3]: 2.6 h
inhibition at 10 µM (CYP2C19): 78%
inhibition at 10 µM (CYP2C9): 22%
bioavailability [6]: 10%
GI50 (A549 [9]): 1020 nM
half-life [10]: 5.5 h
inhibition (Tubulin (Homo sapiens) [11]): Dose-dependent effect
inhibition (Tubulin (Homo sapiens) [12]): Dose-dependent effect
GI50 (MDA-MB-231): 480 nM
Cmax [13]: 217 ng/mL
AUC(0-inf) [15]: 927 ng·h/mL
solubility at 24 h [18]: < 1 µg/mL
clearance [19]: 35.5 mL/min/kg
inhibition at 10 µM (CYP2D6): 31%
AUC(0-inf) [21]: 916 ng·h/mL
inhibition at 10 µM (CYP1A2): 51%
inhibition at 10 µM (CYP3A4): 65%
GI50 (PC-3): 620 nM
Vd [22]: 2.1 L/kg
inhibition at 10 µM (CYP2E1): 22%
Tmax [24]: 1.7 h
Compound: O=C(/C=C/c1ccc2c(ccn2S(=O)(=O)c2ccccc2)c1)NO
Time (A549 [1]): 36.2 days
Activity (A549 [4]): Dose-dependent effect
Activity (Mus musculus [5]): Non-toxic
Activity (Mus musculus [7]): Non-toxic
Activity (A549 [8]): 47%
GI50 (cells): 410 nM
Activity (Mus musculus [14]): Non-toxic
Activity (Mus musculus [16]): Non-toxic
inhibition in vivo at 200 mg/kg (A549 [17]): 32.1%
Activity (A549 [20]): 34%
inhibition in vivo at 100 mg/kg (A549 [23]): 15%
Time (A549 [25]): 39.8 days
